Measured values from ChEMBL document CHEMBL1130133, “Terbenzimidazoles: influence of 2"-, 4-, and 5-substituents on cytotoxicity and relative potency as topoisomerase I poisons” (J Med Chem, 1997).

Experiments:
[1] = molecular target: T1, DNA topoisomerase 1 (Homo sapiens) (UniProt P11387); assay: Topoisomerase I mediated DNA cleavage; assay type: functional
T1 sequence (whole entry): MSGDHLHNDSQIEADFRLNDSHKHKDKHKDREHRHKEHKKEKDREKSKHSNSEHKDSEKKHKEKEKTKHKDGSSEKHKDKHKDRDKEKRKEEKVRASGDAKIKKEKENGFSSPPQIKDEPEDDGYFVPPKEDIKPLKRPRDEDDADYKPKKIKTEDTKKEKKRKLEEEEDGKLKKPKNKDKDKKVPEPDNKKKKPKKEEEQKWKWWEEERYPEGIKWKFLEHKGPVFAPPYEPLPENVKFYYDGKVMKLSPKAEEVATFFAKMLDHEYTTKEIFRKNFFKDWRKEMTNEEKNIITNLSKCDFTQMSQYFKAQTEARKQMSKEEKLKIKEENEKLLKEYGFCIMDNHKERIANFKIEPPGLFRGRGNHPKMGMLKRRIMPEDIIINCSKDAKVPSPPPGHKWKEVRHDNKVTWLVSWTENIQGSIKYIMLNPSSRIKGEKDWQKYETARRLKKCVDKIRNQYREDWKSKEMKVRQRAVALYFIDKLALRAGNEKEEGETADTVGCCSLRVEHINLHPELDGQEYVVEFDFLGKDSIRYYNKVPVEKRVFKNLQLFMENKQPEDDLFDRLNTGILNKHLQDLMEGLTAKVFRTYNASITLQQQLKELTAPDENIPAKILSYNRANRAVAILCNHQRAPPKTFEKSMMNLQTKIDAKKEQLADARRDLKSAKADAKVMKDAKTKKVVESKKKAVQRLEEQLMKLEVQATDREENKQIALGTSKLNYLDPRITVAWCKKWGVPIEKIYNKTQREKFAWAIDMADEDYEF
How it was run: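 Recombinant human topoisomerase I (expressed in E. coli) was incubated with end-labeled plasmid YEpG DNA and drug for 30 min at 37 °C. Drug was given as 10-fold serial dilutions from 0.01 to 10 µg/mL. Fragments were separated on gels and autoradiographed, typically with 24 h exposure. Cleavage was scored from the strongest specific band and expressed as concentration relative to reference compound (set to 1) giving equal cleavage.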

RPMI 8402 = assay: Cytotoxicity using human lymphoblast RPMI 8402 cells.; assay type: functional, cell-based
How it was run: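 Human lymphoblast RPMI 8402 cells were grown in suspension at 37 °C, 5% CO2, in RPMI with 10% heat-inactivated FBS, 2 mM L-glutamine, penicillin 100 U/mL and streptomycin 0.1 mg/mL. Cells were seeded at 2000/well and exposed continuously to a range of drug concentrations for 4 days, then read by MTT assay. A no-drug control was included, and each assay was run at least twice in six replica wells.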

| Structure (SMILES) | REC [1] | IC50 (RPMI 8402) |
| --- | --- | --- |
| c1ccc2cc(-c3ccc4[nH]c(-c5ccc6[nH]c(-c7ccc8[nH]cnc8c7)nc6c5)nc4c3)ccc2c1 | 1 | 80 nM |
| Clc1ccc(-c2ccc3[nH]c(-c4ccc5[nH]c(-c6ccc7[nH]cnc7c6)nc5c4)nc3c2)cc1 | 2 | 90 nM |
| COc1ccc(-c2nc3cc(-c4nc5cc(-c6nc7cc(-c8ccccc8)ccc7[nH]6)ccc5[nH]4)ccc3[nH]2)cc1 | 20 | 380 nM |
| c1ccc2c(c1)ccc1[nH]c(-c3ccc4[nH]c(-c5ccc6[nH]cnc6c5)nc4c3)nc12 | 1 | 25000 nM |
| c1ccc(-c2ccc3[nH]c(-c4ccc5[nH]c(-c6ccc7[nH]cnc7c6)nc5c4)nc3c2)cc1 | 1 |  |
| c1ccc(-c2cccc3[nH]c(-c4ccc5[nH]c(-c6ccc7[nH]cnc7c6)nc5c4)nc23)cc1 | 5 | 7000 nM |
| CC(C)c1nc2cc(-c3nc4cc(-c5nc6cc(-c7ccccc7)ccc6[nH]5)ccc4[nH]3)ccc2[nH]1 | 0.05 | 60 nM |
| c1ccc(-c2ccc3[nH]c(-c4ccc5[nH]c(-c6ccc7[nH]c(-c8ccccc8)nc7c6)nc5c4)nc3c2)cc1 | 20 | 60 nM |
| Cc1nc2cc(-c3nc4cc(-c5nc6cc(-c7ccccc7)ccc6[nH]5)ccc4[nH]3)ccc2[nH]1 | 2 | 110 nM |
| c1ccc2cc3[nH]c(-c4ccc5[nH]c(-c6ccc7[nH]cnc7c6)nc5c4)nc3cc2c1 | > 1000 | > 100000 nM |
| c1ccc2c(-c3ccc4[nH]c(-c5ccc6[nH]c(-c7ccc8[nH]cnc8c7)nc6c5)nc4c3)cccc2c1 | 2 | 2100 nM |
| CCc1nc2cc(-c3nc4cc(-c5nc6cc(-c7ccccc7)ccc6[nH]5)ccc4[nH]3)ccc2[nH]1 | 1 | 110 nM |
| COc1ccc(-c2ccc3[nH]c(-c4ccc5[nH]c(-c6ccc7[nH]cnc7c6)nc5c4)nc3c2)cc1 | 0.5 | 90 nM |
| CCCc1nc2cc(-c3nc4cc(-c5nc6cc(-c7ccccc7)ccc6[nH]5)ccc4[nH]3)ccc2[nH]1 | 0.5 | 60 nM |
